OX1R antag-1: blocks the human orexin 1 receptor; CHO/OX1R cells, Fluo-8 calcium fluorescence, orexin A; AID 434989; actives 0.43% (n = 330,000); inhibition, % at 5 µM; O43613;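 active = inhibition above its plate's threshold, mean inhibition of all tested compounds on the plate plus 3 SD, cut at about 37% in these data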;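 also: 0% = orexin A challenge wells and 100% = SB-334867-A antagonist wells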
OX1R antag-2: antagonists of human orexin 1 receptor (OX1R); O43613; OX1R-expressing cells, FRET antagonist read-out; inhibition, % at 6.6 µM; actives 1.8% (n = 330,000); AID 485270; in the data active = inhibition mostly above about 38%, no sharp cut-off; inactive = mostly below about 40%;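 also: 0% = agonist challenge alone and 100% = reference antagonist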
OXTR potentiator: potentiates the human oxytocin receptor response; P30559; CHO-OTR cells, Fluo-8 calcium fluorescence, potentiator mode; 0% = oxytocin EC15, 100% = EC100; activation, % at 3 µM; actives 0.061% (n = 320,000);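 active = activation above that plate's cutoff, the mean activation of tested compounds plus 3 SD, cut at about 6.6% in these data, passing the limit was not always enough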;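 also: 100% uses oxytocin at 75 nM as the full agonist control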
Target sequence (P30559 whole entry, looked up): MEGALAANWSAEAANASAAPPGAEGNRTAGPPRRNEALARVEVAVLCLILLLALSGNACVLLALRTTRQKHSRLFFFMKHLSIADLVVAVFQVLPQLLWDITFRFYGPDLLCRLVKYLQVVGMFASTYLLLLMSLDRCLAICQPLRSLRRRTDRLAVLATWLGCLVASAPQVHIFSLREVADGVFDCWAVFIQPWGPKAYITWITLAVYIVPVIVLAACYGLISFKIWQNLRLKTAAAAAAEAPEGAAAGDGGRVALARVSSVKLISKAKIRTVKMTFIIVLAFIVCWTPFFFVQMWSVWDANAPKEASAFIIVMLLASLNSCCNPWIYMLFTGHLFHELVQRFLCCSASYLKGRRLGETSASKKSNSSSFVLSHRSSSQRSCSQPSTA
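test system = CHO-OTR cells, human receptor | compound = single-point 3.0 µM | schedule = 6 min compound pre-incubation at room temperature, 100 s kinetic read | signal = Fluo-8 no-wash calcium dye fluorescence, excitation 470-495 nm, emission 515-575 nm | repeats = single well per compound, singlicate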
V1aR counter: activates human V1a receptor in oxytocin agonist counter-screen | P37288 | CHO-V1R cells, Fluo-8 calcium fluorescence, agonist mode; 0% DMSO, 100% 3 nM vasopressin | activation, % at 3 µM | actives 0.25% (n = 320,000);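 active = activation above the mean activation of all tested compounds plus 3 SD, per screening run, cut at about 20% in these data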;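 also: signal is peak over basal fluorescence ratio across a 100 second FLIPR read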
OXTR agonist: activates the human oxytocin receptor | AID 2435 | actives 0.32% (n = 320,000) | CHO-OTR cells, Fluo-8 calcium fluorescence; normalized: DMSO 0%, oxytocin 100% | activation, % at 3 µM;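 active = activation above the mean of all tested compounds plus 3 SD, cutoff set per screening run, cut at about 20% in these data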;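 also: peak over basal fluorescence ratio from a 100 s FLIPR kinetic read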
CHO parental Ca: counter-screen: ATP calcium response change in parental CHO cells; parental CHO-K1, ATP-induced calcium, Fluo-8 fluorescence; inhibition, % at 5.6 µM; actives 0.63% (n = 330,000); AID 463079;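 active = inhibition above that plate's mean sample inhibition plus 3 SD, cut at about 26% in these data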;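 also: 0% = ATP-challenged DMSO wells and 100% = DMSO wells without ATP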
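test system = CHO parental line | reagent = ATP stimulus | measured by = intracellular calcium via Fluo-8 no-wash fluorescent dye | control set = ATP and no-ATP DMSO wells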
OX1R HTRF confirm: OX1R (human) antagonism, HTRF confirmed; shares compounds with OX1R antag-2; OX1R-expressing cells, HTRF antagonist assay; inhibition, % at 6.6 µM; actives 49% (n = 1,800); AID 492964; in the data active = inhibition above about 55%;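 also: CHO cells expressing OX1R stimulated with orexin A at about EC80; 0% = agonist challenge alone and 100% = reference antagonist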
CHO-K1 HTRF: counter-screen: parental CHO-K1 HTRF response. shares compounds with OX1R antag-2. parental CHO-K1 cells, HTRF counterscreen. inhibition, % at 6.6 µM. actives 48% (n = 1,800). AID 493232; in the data active = inhibition above about 17%;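 also: 0% = agonist challenge with vehicle and 100% = vehicle alone without agonist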
Numbers without * were called inactive; x = no result shown. In the library only some 2.6% were active in any assay of this set; here they are far more common.

SMILES	OX1R antag-1	OX1R antag-2	OXTR potentiator	V1aR counter	OXTR agonist	CHO parental Ca	OX1R HTRF confirm	CHO-K1 HTRF
CC(O)CNCc1ccc(-c2ccccc2)cc1 (stereo not given)	-5	13	-3	3	4	-2	x	x
O=C(N/N=C/c1ccccc1[N+](=O)[O-])C(=O)N1CCCC1	-15	92*	1	0	-1	1	22	26*
O=C(CS(=O)c1ccc(C(F)(F)F)cc1[N+](=O)[O-])Oc1ccccc1 (stereo not given)	-7	86*	-12	0	0	-14	47	13
O=C(N/C(=C\c1ccc(Cl)cc1)C(=O)N1CCOCC1)c1ccc([N+](=O)[O-])cc1	-6	44	-8	0	0	-6	x	x
COc1ccc(NC(=O)CSc2nnnn2C)c([N+](=O)[O-])c1	-16	117*	-1	0	0	-7	25	46*
CN(C1CCCCC1)S(=O)(=O)c1cc2c3c(c1)CCN3C(=O)CC2	-23	94*	-1	-2	-1	4	27	-5
CCC(C)NC(=O)C1CCN(S(=O)(=O)c2cc([N+](=O)[O-])ccc2Cl)CC1 (stereo not given)	-11	49	-2	1	0	-20	x	x
COc1ccc([C@H]2CC(=O)C=C(c3cccc(Br)c3)C2)cc1OC	-1	32	-11	-1	0	-18	x	x
Cc1ccc(OC(=O)c2sc3ncn(C)c(=O)c3c2C)cc1	-21	12	-14	1	2	-1	x	x
O=c1sc(Nc2ccccc2)nc2ccsc12	15	85*	-1	0	-1	-15	92*	9
O=C1C=C(c2cccc3c2oc2ccccc23)CCC1	-30	81*	5	-1	-2	-25	60*	12
N#Cc1c(-c2ccc(Cl)cc2)ccnc1N1CCOCC1	-31	21	0	-1	-2	-17	x	x
Cc1nc2c(ccc3nc(NC(=O)Cc4ccccc4)sc32)s1	5	77*	1	0	0	-18	89*	3
COCCNC(=O)C(c1ccc(Cl)cc1)N(Cc1ccco1)C(=O)CCC(=O)Nc1ccccn1 (stereo not given)	9	82*	-7	0	1	-16	58*	3
ClC1(CNc2ccccc2)CCN(Cc2ccccc2)CC1	-4	18	-11	0	3	-21	x	x
O=[N+]([O-])c1cccc(/C=C/c2nc3ccc([N+](=O)[O-])cc3[nH]2)c1	17	102*	-12	6	5	19	21	1
FC(F)Sc1ccc(NC(=S)NCC2CCCCC2)cc1	2	32	-9	9	14	22	x	x
Cn1c2ccccc2c(=O)c2ccc(C#Cc3ccc(N)cc3)cc21	0	31	-9	1	-2	0	x	x
CC1CCN(S(=O)(=O)c2ccc(C(=O)N3CCCC(C(F)(F)F)C3)cc2)CC1 (stereo not given)	-14	19	-11	8	2	-13	x	x
CCOc1ccc(CNC(=O)Nc2ccccc2)cc1	-13	-5	-4	0	-1	-23	x	x
NC(=S)NN=C1c2ccccc2-c2ccccc21	-27	16	-1	3	-1	-12	x	x
COc1ccc(-c2nnc(-c3cc4c(ccc5ccccc54)oc3=O)o2)cc1	-22	62	-10	2	-1	-14	x	x
CN(C)CCCN1C(=O)c2cc3ccccc3cc2C1=O	-3	12	4	1	2	3	x	x
COc1ccc(-c2ncn(CCC#N)c2[N+](=O)[O-])cc1	-2	85*	2	0	0	-9	40	42*
O=C1CCN(S(=O)(=O)c2ccc(Br)cc2)CCN1	4	29	-19	-1	0	6	x	x
SMILES	OX1R antag-1	OX1R antag-2	OXTR potentiator	V1aR counter	OXTR agonist	CHO parental Ca	OX1R HTRF confirm	CHO-K1 HTRF
O=C(O)c1cccc(NC2=C(n3nnc4ccccc43)C(=O)c3ccccc3C2=O)c1	6	148*	6	0	0	-7	94*	95*
COCCOC(=O)C1=C(C)NC(C)=C(C(=O)OCCOC)C1/C=C/c1ccccc1OC	-75	78*	-8	2	1	-10	23	-2
O=C(c1cc(-c2ccccc2)nc2ccccc12)N1N=C(C(F)F)CC1(O)C(F)F (stereo not given)	-26	19	-2	1	1	-27	x	x
CC1CN(S(=O)(=O)c2cccc(C(=O)OC(C)C(=O)NC3CCCCC3C)c2)CC(C)O1 (stereo not given)	-16	11	-9	0	-1	-11	x	x
O=[N+]([O-])c1cnc(Nc2ccc(Cl)cn2)c([N+](=O)[O-])c1	-5	97*	4	0	-3	-3	48	45*
O=C(CCN1C(=O)c2cccc3cccc(c23)C1=O)NC1CCS(=O)(=O)C1 (stereo not given)	3	79*	1	1	0	-17	36	54*
CC(C)c1nn2c(N)c(/C=C3\C=Nc4ccccc43)c(=O)nc2s1	2	82*	-15	0	1	-11	66*	9
COc1ccc(N=Nc2nc3cc(Br)c(Br)cc3n2C)c(OC)c1	27	84*	-7	7	10	11	88*	19*
COc1ccc(CNc2nc(SCC(=O)NCc3ccco3)nc3ccccc23)cc1	7	79*	-4	-1	-2	-2	24	1
Cc1ccc2nc3c(cc(C(=O)NCCc4ccccc4)c(=N)n3CCN3CCOCC3)c(=O)n2c1	-9	97*	-15	1	-1	-20	64*	69*
O=C(CSc1ccc(-c2cccnc2)nn1)Nc1ccc(F)cc1	-14	2	-1	1	0	1	x	x
Cc1c(C#N)c(O)n(CCO)c(=O)c1N=Nc1ccccc1	2	34	-8	0	-3	-4	x	x
CCCSc1cc(NCCOC(C)=O)c([N+](=O)[O-])c2nonc12	-7	82*	-5	6	0	-11	39	61*
O=C(CCCN1C(=O)c2cccc3cccc(c23)C1=O)NC1CCS(=O)(=O)C1 (stereo not given)	-21	85*	-5	0	0	-5	42	50*
COc1cccc(N=C2NC(=O)/C(=C/c3cc([N+](=O)[O-])ccc3O)S2)c1	16	-7	-8	7	4	12	x	x
COc1ccc(S(=O)(=O)Nc2c(O)ccc3ccccc23)cc1OC	4	77*	-5	0	0	-6	72*	7
